{"source": "ChEMBL document CHEMBL3045357", "about": "“DNA adducts as biomarkers for oxidative and genotoxic stress from pesticides in crop plants” (J Agric Food Chem, 2008)", "format_in_all_cases": "organism-based", "details_in_all_cases": "in vivo, other, 336 h", "key": {"Glycine max [1]": {"tested_on": "Glycine max", "experiment": "Genotoxicity in Glycine max (soybean) exposed to compound through spray 4 times over 2 weeks assessed as relative adduct level A6 measured per 10^9 nucleotides using [32P]labeling based autoradiography relative to untreated control", "in_short": "(§1)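 Plants (2–6 weeks grown), groups of 2–4, sprayed 4 times over 2 weeks with formulations diluted per label (chlorothalonil 1:256, carbaryl 1:64 in water); controls water-sprayed. DNA from 1 g leaf via DNeasy Maxi kit. 10 µg DNA digested with micrococcal nuclease/spleen phosphodiesterase (4 h, 37 °C), NP1-enriched (45 min, 37 °C), labelled with [γ-32P]ATP/T4 kinase (45 min, 37 °C).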"}, "Glycine max [2]": {"tested_on": "Glycine max", "experiment": "Genotoxicity in Glycine max (soybean) exposed to compound through spray 4 times over 2 weeks assessed as relative adduct level A5 measured per 10^9 nucleotides using [32P]labeling based autoradiography relative to untreated control", "in_short": "as §1"}, "Glycine max [3]": {"tested_on": "Glycine max", "experiment": "Genotoxicity in Glycine max (soybean) exposed to compound through spray 4 times over 2 weeks assessed as relative adduct level A4 measured per 10^9 nucleotides using [32P]labeling based autoradiography relative to untreated control", "in_short": "as §1"}, "Glycine max [4]": {"tested_on": "Glycine max", "experiment": "Genotoxicity in Glycine max (soybean) exposed to compound through spray 4 times over 2 weeks assessed as relative adduct level A3 measured per 10^9 nucleotides using [32P]labeling based autoradiography relative to untreated control", "in_short": "as §1"}, "Glycine max [5]": {"tested_on": "Glycine max", "experiment": "Genotoxicity in Glycine max (soybean) exposed to compound through spray 4 times over 2 weeks assessed as relative adduct level A2 measured per 10^9 nucleotides using [32P]labeling based autoradiography relative to untreated control", "in_short": "as §1"}, "Glycine max [6]": {"tested_on": "Glycine max", "experiment": "Genotoxicity in Glycine max (soybean) exposed to compound through spray 4 times over 2 weeks assessed as relative adduct level A1 measured per 10^9 nucleotides using [32P]labeling based autoradiography relative to untreated control", "in_short": "as §1"}, "Glycine max [7]": {"tested_on": "Glycine max", "experiment": "Genotoxicity in Glycine max (soybean) exposed to compound through spray 4 times over 2 weeks assessed as HNE-dG adducts using [32P]labeling based autoradiography (reference value: 34 cpm)", "in_short": "as §1"}, "Cucurbita pepo [8]": {"tested_on": "Cucurbita pepo", "experiment": "Genotoxicity in Cucurbita pepo (pumpkin) exposed to compound through spray 4 times over 2 weeks assessed as relative adduct level A6 measured per 10^9 nucleotides using HX-dG internal standard using [32P]labeling based autoradiography relative to untreated control", "in_short": "as §1"}, "Cucurbita pepo [9]": {"tested_on": "Cucurbita pepo", "experiment": "Genotoxicity in Cucurbita pepo (pumpkin) exposed to compound through spray 4 times over 2 weeks assessed as relative adduct level A5 measured per 10^9 nucleotides using HX-dG internal standard using [32P]labeling based autoradiography relative to untreated control", "in_short": "as §1"}, "Cucurbita pepo [10]": {"tested_on": "Cucurbita pepo", "experiment": "Genotoxicity inCucurbita pepo (pumpkin) exposed to compound through spray 4 times over 2 weeks assessed as relative adduct level A4 measured per 10^9 nucleotides using HX-dG internal standard using [32P]labeling based autoradiography relative to untreated control", "in_short": "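Plants grown 2-6 weeks, groups of 2-4 sprayed four times over 2 weeks with label-rate formulations; water-sprayed controls. Leaf DNA kit-extracted. 10 µg DNA digested with micrococcal nuclease/spleen phosphodiesterase 4 h at 37 °C. NP1-enriched, then labeled with [γ-32P]ATP/T4 kinase 45 min at 37 °C. 2D PEI-cellulose TLC, imager readout. Samples spiked with 50 fmol HX-dG standard.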"}, "Cucurbita pepo [11]": {"tested_on": "Cucurbita pepo", "experiment": "Genotoxicity in Cucurbita pepo (pumpkin) exposed to compound through spray 4 times over 2 weeks assessed as relative adduct level A3 measured per 10^9 nucleotides using HX-dG internal standard using [32P]labeling based autoradiography relative to untreated control", "in_short": "as §1"}, "Glycine max [12]": {"tested_on": "Glycine max", "experiment": "Genotoxicity in Glycine max (soybean) exposed to compound through spray 4 times over 2 weeks assessed as relative adduct level A2 measured per 10^9 nucleotides using HX-dG internal standard using [32P]labeling based autoradiography relative to untreated control", "in_short": "as §1"}, "Glycine max [13]": {"tested_on": "Glycine max", "experiment": "Genotoxicity in Glycine max (soybean) exposed to compound through spray 4 times over 2 weeks assessed as relative adduct level A1 measured per 10^9 nucleotides using HX-dG internal standard using [32P]labeling based autoradiography relative to untreated control", "in_short": "as §1"}, "Cucurbita pepo [14]": {"tested_on": "Cucurbita pepo", "experiment": "Genotoxicity in Cucurbita pepo (pumpkin) exposed to compound through spray 4 times over 2 weeks assessed as relative adduct level A2 measured per 10^9 nucleotides using HX-dG internal standard using [32P]labeling based autoradiography relative to untreated control", "in_short": "as §1"}, "Cucurbita pepo [15]": {"tested_on": "Cucurbita pepo", "experiment": "Genotoxicity in Cucurbita pepo (pumpkin) exposed to compound through spray 4 times over 2 weeks assessed as relative adduct level A1 measured per 10^9 nucleotides using HX-dG internal standard using [32P]labeling based autoradiography relative to untreated control", "in_short": "as §1"}, "Cucurbita pepo [16]": {"tested_on": "Cucurbita pepo", "experiment": "Genotoxicity in Cucurbita pepo (pumpkin) exposed to compound through spray 4 times over 2 weeks assessed as relative adduct level A6 measured per 10^9 nucleotides using [32P]labeling based autoradiography relative to untreated control", "in_short": "as §1"}, "Cucurbita pepo [17]": {"tested_on": "Cucurbita pepo", "experiment": "Genotoxicity in Cucurbita pepo (pumpkin) exposed to compound through spray 4 times over 2 weeks assessed as relative adduct level A5 measured per 10^9 nucleotides using [32P]labeling based autoradiography relative to untreated control", "in_short": "as §1"}, "Cucurbita pepo [18]": {"tested_on": "Cucurbita pepo", "experiment": "Genotoxicity in Cucurbita pepo (pumpkin) exposed to compound through spray 4 times over 2 weeks assessed as relative adduct level A4 measured per 10^9 nucleotides using [32P]labeling based autoradiography relative to untreated control", "in_short": "as §1"}, "Cucurbita pepo [19]": {"tested_on": "Cucurbita pepo", "experiment": "Genotoxicity in Cucurbita pepo (pumpkin) exposed to compound through spray 4 times over 2 weeks assessed as relative adduct level A3 measured per 10^9 nucleotides using [32P]labeling based autoradiography relative to untreated control", "in_short": "as §1"}, "Cucurbita pepo [20]": {"tested_on": "Cucurbita pepo", "experiment": "Genotoxicity in Cucurbita pepo (pumpkin) exposed to compound through spray 4 times over 2 weeks assessed as relative adduct level A2 measured per 10^9 nucleotides using [32P]labeling based autoradiography relative to untreated control", "in_short": "as §1"}, "Cucurbita pepo [21]": {"tested_on": "Cucurbita pepo", "experiment": "Genotoxicity in Cucurbita pepo (pumpkin) exposed to compound through spray 4 times over 2 weeks assessed as relative adduct level A1 measured per 10^9 nucleotides using [32P]labeling based autoradiography relative to untreated control", "in_short": "as §1"}, "Vitis vinifera [22]": {"tested_on": "Vitis vinifera", "experiment": "Genotoxicity in Vitis vinifera exposed to compound through spray 4 times over 2 weeks assessed as relative adduct level A3 measured per 10^9 nucleotides using HX-dG internal standard using [32P]labeling based autoradiography relative to untreated control", "in_short": "as §1"}, "Glycine max [23]": {"tested_on": "Glycine max", "experiment": "Genotoxicity in Glycine max (soybean) exposed to compound through spray 4 times over 2 weeks assessed as HNE-dG adducts measured per 10^9 nucleotides using [32P]labeling based autoradiography (reference value: 2 no unit)", "in_short": "as §1"}, "Vitis vinifera [24]": {"tested_on": "Vitis vinifera", "experiment": "Genotoxicity in Vitis vinifera exposed to compound through spray 4 times over 2 weeks assessed as relative adduct level A2 measured per 10^9 nucleotides using HX-dG internal standard using [32P]labeling based autoradiography relative to untreated control", "in_short": "as §1"}, "Vitis vinifera [25]": {"tested_on": "Vitis vinifera", "experiment": "Genotoxicity in Vitis vinifera exposed to compound through spray 4 times over 2 weeks assessed as relative adduct level A1 measured per 10^9 nucleotides using HX-dG internal standard using [32P]labeling based autoradiography relative to untreated control", "in_short": "as §1"}}}
{"smiles": "N#Cc1c(Cl)c(Cl)c(Cl)c(C#N)c1Cl", "note": "[CHLOROTHALONIL]", "values": [{"measurement": "Activity", "setting": "Glycine max [1]", "value": 324}, {"measurement": "Activity", "setting": "Glycine max [2]", "value": 91}, {"measurement": "Activity", "setting": "Glycine max [3]", "value": 134}, {"measurement": "Activity", "setting": "Glycine max [4]", "value": 136}, {"measurement": "Activity", "setting": "Glycine max [5]", "value": 172}, {"measurement": "Activity", "setting": "Glycine max [6]", "value": 797}, {"measurement": "Activity", "setting": "Glycine max [7]", "value": 8163, "unit": "cpm"}, {"measurement": "Activity", "setting": "Cucurbita pepo [8]", "value": 71701, "unit": "cpm"}, {"measurement": "Activity", "setting": "Cucurbita pepo [9]", "value": 3195, "unit": "cpm"}, {"measurement": "Activity", "setting": "Cucurbita pepo [10]", "value": 679, "unit": "cpm"}, {"measurement": "Activity", "setting": "Cucurbita pepo [11]", "value": 3033, "unit": "cpm"}, {"measurement": "Activity", "setting": "Glycine max [12]", "value": 8753, "unit": "cpm"}, {"measurement": "Activity", "setting": "Glycine max [13]", "value": 40547, "unit": "cpm"}, {"measurement": "Activity", "setting": "Cucurbita pepo [14]", "value": 1323, "unit": "cpm"}, {"measurement": "Activity", "setting": "Cucurbita pepo [15]", "value": 3731, "unit": "cpm"}, {"measurement": "Activity", "setting": "Cucurbita pepo [16]", "value": 1409}, {"measurement": "Activity", "setting": "Cucurbita pepo [17]", "value": 63}, {"measurement": "Activity", "setting": "Cucurbita pepo [18]", "value": 13}, {"measurement": "Activity", "setting": "Cucurbita pepo [19]", "value": 60}, {"measurement": "Activity", "setting": "Cucurbita pepo [20]", "value": 26}, {"measurement": "Activity", "setting": "Cucurbita pepo [21]", "value": 73}, {"measurement": "Activity", "setting": "Vitis vinifera [22]", "value": 9447, "unit": "cpm"}, {"measurement": "Activity", "setting": "Glycine max [23]", "value": 160}, {"measurement": "Activity", "setting": "Vitis vinifera [24]", "value": 4015, "unit": "cpm"}, {"measurement": "Activity", "setting": "Vitis vinifera [25]", "value": 2201, "unit": "cpm"}]}
